Results as given in ChEMBL document CHEMBL5150021, “Identification of 5-(Aryl/Heteroaryl)amino-4-quinolones as Potent Membrane-Disrupting Agents to Combat Antibiotic-Resistant Gram-Positive Bacteria” (J Med Chem, 2022).
Converted amounts (≈) assume the structure as drawn. The source made the active and inactive calls. No cut-off for these calls is given here.

Tests used:
Enterococcus faecalis [1] = experiment: Antibacterial activity against Enterococcus faecalis ATCC700802 assessed as inhibition of bacterial growth incubated for 24 hrs by CLSI based method; format: functional
Outline: (§1)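 Broth microdilution per CLSI. Equal volume of twofold serial compound dilutions added. Incubated stationary at 37 °C for 24 h. MIC taken as lowest concentration giving complete inhibition of visible growth. Oxacillin control for Gram-positives, ceftriaxone for Gram-negatives.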

Vero [2] = experiment: Cytotoxicity against African green monkey Vero cells assessed as increase in LDH release at 0.47 to 30 uM incubated for 24 hrs; format: toxicity, cell-based; conditions: chlorocebus sabaeus, dose 0.47-30 µM
Outline: (§2)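 Confluent Vero cells (maintained in RPMI 1640 + 10% FBS, 37 °C, 5% CO2) exposed to compound at 0.47–30 μM (twofold dilutions) in serum-free medium for 24 h at 37 °C. LDH in supernatant is measured colorimetrically at 490 nm and expressed as percent of 2% detergent positive control.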

Cell membrane [3] = experiment: Induction of cell membrane damage in Staphylococcus aureus USA300 assessed as membrane wrinkling at 1 times MIC measured after 1 hrs by TEM analysis
Outline: (§3)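 Fixed in glutaraldehyde/paraformaldehyde in cacodylate pH 7.4, post-fixed with osmium tetroxide, stained with uranyl acetate, resin-embedded, thin-sectioned and imaged by TEM.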

Erythrocyte = experiment: Hemolytic activity in sheep erythrocytes at 32 ug/ml incubated for 1 hr; format: toxicity, cell-based, Ovis aries; conditions: dose 32 µg/ml
Outline: (§4)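 4% sheep erythrocytes mixed 1:1 with twofold serial compound dilutions in PBS, incubated stationary 1 h at 37 °C, then centrifuged at 500g for 5 min. Supernatant A540 is measured and percent hemolysis is calculated relative to DMSO vehicle (0%) and Triton X-100 (100%). Triplicate, mean ± SD.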

[4] = Kinetic aqueous solubility of the compound in DPBS at pH 7.4 at 100 ug/ml measured after 6 hrs by LC-MS/MS analysis; format: physicochemical; conditions: buffer, pH 7.4, 6 h, dose 100 µg/ml
Klebsiella pneumoniae = experiment: Antibacterial activity against Klebsiella pneumoniae 7117 assessed as inhibition of bacterial growth incubated for 24 hrs by CLSI based method; format: functional; outline: as §1
Enterobacter cloacae = experiment: Antibacterial activity against Enterobacter cloacae ND-21 assessed as inhibition of bacterial growth incubated for 24 hrs by CLSI based method; format: functional; outline: as §1
Cell membrane [5] = experiment: Induction of cell membrane damage in Staphylococcus aureus USA300 assessed as cross-wall-septum formation with reduced splitting at 1 times MIC measured after 10 mins by TEM analysis; format: subcellular
Enterococcus faecium [6] = experiment: Antibacterial activity against Enterococcus faecium ATCC19579 assessed as inhibition of bacterial growth incubated for 24 hrs by CLSI based method; format: functional; outline: as §1
Staphylococcus aureus [7] = experiment: Antibacterial activity against methicillin resistant Staphylococcus aureus FPR3757 assessed as inhibition of bacterial growth incubated for 24 hrs in presence of 10% mouse serum by CLSI based method; format: functional
Outline: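 CLSI broth microdilution against MRSA FPR3757 (USA300) in Mueller–Hinton broth supplemented with 10% serum (fetal bovine or mouse). Inoculum 10⁶ CFU/mL with twofold serial compound dilutions, stationary incubation at 37 °C for 24 h. MIC read as lowest concentration with complete inhibition of visible growth.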

Staphylococcus aureus [8] = experiment: Antibacterial activity against methicillin-resistant Staphylococcus aureus N315 assessed as inhibition of bacterial growth incubated for 24 hrs by CLSI based method; format: functional; outline: as §1
[9] = test system: Staphylococcus epidermidis; experiment: Antibacterial activity against Staphylococcus epidermidis NIF104003 assessed as inhibition of bacterial growth incubated for 24 hrs by CLSI based method; format: functional; outline: as §1
Cell membrane [10] = experiment: Induction of cell membrane damage in Staphylococcus aureus USA300 assessed as mesosome-like membrane inclusions at 1 times MIC measured after 1 hrs by TEM analysis; outline: as §3
Enterococcus faecalis [11] = experiment: Antibacterial activity against Enterococcus faecalis DHMC #1 assessed as inhibition of bacterial growth incubated for 24 hrs by CLSI based method; format: functional; outline: as §1
Escherichia coli = experiment: Antibacterial activity against Escherichia coli DHMC-1 assessed as inhibition of bacterial growth incubated for 24 hrs by CLSI based method; format: functional; outline: as §1
Staphylococcus aureus [12] = experiment: Antibacterial activity against methicillin-resistant Staphylococcus aureus NRS71 assessed as inhibition of bacterial growth incubated for 24 hrs by CLSI based method; format: functional; outline: as §1
Candida albicans = experiment: Antifungal activity against Candida albicans SC5314 assessed as inhibition of bacterial growth incubated for 24 hrs by CLSI based method; format: functional
Outline: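 Broth microdilution per CLSI. It is mixed 1:1 with twofold serial compound dilutions and incubated stationary at 35 °C for 24 h. MIC is read as the lowest concentration with no observable growth.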

[13] = Protein binding in human plasma at […] incubated for 4 hrs under shaking condition by LC-MS/MS based equilibrium dialysis method; format: ADME, cell-free
Outline: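 Rapid equilibrium dialysis (8k MWCO). Compound is spiked into human plasma at 10 μg/mL and dialysed against DPBS pH 7.4 with shaking for 4 h at 37 °C. Matrices are matched, proteins precipitated with methanol containing internal standard, and both chambers quantified by LC-MS/MS against a calibration curve. Percent free and bound are calculated from chamber concentrations.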

Staphylococcus aureus [14] = experiment: Antibacterial activity against methicillin resistant Staphylococcus aureus FPR3757 assessed as inhibition of bacterial growth incubated for 24 hrs by CLSI based method; format: functional; conditions: read-out: MIC100
Outline: (§5)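 It was mixed 1:1 with twofold serial compound dilutions and incubated stationary at 37 °C for 24 h. MIC was the lowest concentration giving complete inhibition of observable growth, with an oxacillin control.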

Enterococcus faecium [15] = experiment: Antibacterial activity against Enterococcus faecium DHMC #1 assessed as inhibition of bacterial growth incubated for 24 hrs by CLSI based method; format: functional; outline: as §1
[16] = Cmax in CD-1 mouse at 10 mg/kg, po administered as single dose and measured for 24 hrs by LC-MS/MS analysis; format: ADME, organism-based; set-up: time 24 hrs, dose 10 mg/kg, route po; conditions: in vivo
Staphylococcus aureus [17] = experiment: Antibacterial activity against methicillin-resistant Staphylococcus aureus MW2 assessed as inhibition of bacterial growth incubated for 24 hrs by CLSI based method; format: functional; outline: as §1
Cell membrane [18] = experiment: Induction of cell membrane damage in Staphylococcus aureus USA300 assessed as bulging of the septum at 1 times MIC measured after 1 hrs by TEM analysis; outline: as §3
Staphylococcus aureus [19] = experiment: microbe, parasite or virus in culture; conditions: USA300 FPR3757, 24 h
Staphylococcus aureus [20] = experiment: Antibacterial activity against community-associated methicillin-resistant Staphylococcus aureus USA300 FPR3757 assessed as inhibition of bacterial growth incubated for 24 hrs by CLSI based method; format: functional; outline: as §5
[21] = test system: Staphylococcus epidermidis; experiment: Antibacterial activity against Staphylococcus epidermidis NIF104008 assessed as inhibition of bacterial growth incubated for 24 hrs by CLSI based method; format: functional; outline: as §1
[22] = Volume of distribution in CD-1 mouse at 0.5 mg/kg, iv administered as single dose and measured for 24 hrs by LC-MS/MS analysis; format: ADME, organism-based; conditions: in vivo
Outline: (§6)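 Six-week-old female CD-1 mice (n = 3 per route). Dosing: single 0.5 mg/kg i.v. in 5% DMA/95% (4% Cremophor EL), or 10 mg/kg oral gavage in 5% DMA/60% PEG 300/35% D5W. Tail-vein blood is collected to 24 h into K2EDTA, and plasma is analysed by LC-MS/MS. Parameters come from noncompartmental analysis.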

[23] = Oral bioavailability in CD-1 mouse at 10 mg/kg administered as single dose and measured for 24 hrs by LC-MS/MS analysis; format: ADME, organism-based; conditions: in vivo; outline: as §6
[24] = AUC (0 to 24 hrs) in CD-1 mouse at 0.5 mg/kg, iv administered as single dose and measured for 24 hrs by LC-MS/MS analysis; format: ADME, organism-based; set-up: time 24 hrs, dose 0.5 mg/kg, route iv; conditions: in vivo
Outline: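 Six-week-old female CD-1 mice (20–25 g; n = 3) received one intravenous injection at 0.5 mg/kg in 5% DMA:95% (4% Cremophor EL). […] Plasma was stored at −80 °C and quantified by LC-MS/MS. AUC came from noncompartmental analysis, reported as mean ± SD.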

Vero [25] = experiment: Cytotoxicity against African green monkey Vero cells assessed as increase in LDH release at 30 uM incubated for 24 hrs relative to control; format: toxicity, cell-based; conditions: chlorocebus sabaeus; outline: as §2
Staphylococcus aureus [26] = experiment: Antibacterial activity against methicillin-resistant Staphylococcus aureus COL assessed as inhibition of bacterial growth incubated for 24 hrs by CLSI based method; format: functional; outline: as §1
[27] = AUC (0 to 24 hrs) in CD-1 mouse at 10 mg/kg, po administered as single dose and measured for 24 hrs by LC-MS/MS analysis; format: ADME, organism-based; set-up: time 24 hrs, dose 10 mg/kg, route po; conditions: in vivo
[28] = Cytotoxicity against sheep erythrocytes assessed as reduction in cell viability; format: toxicity, cell-based, Ovis aries, Erythrocyte; outline: as §4
[29] = Half life in CD-1 mouse at 0.5 mg/kg, iv administered as single dose and measured for 24 hrs by LC-MS/MS analysis; format: ADME, organism-based; conditions: in vivo; outline: as §6
Staphylococcus aureus [30] = experiment: Antibacterial activity against methicillin resistant Staphylococcus aureus assessed as inhibition of bacterial growth incubated for 15 hrs by CLSI based broth microdilution method; format: functional

O=c1cc(C(F)(F)F)[nH]c2cc(C(F)(F)F)cc(Nc3ccc(C(F)(F)F)cn3)c12
MIC (Enterococcus faecalis [1]): 2 µg/mL (≈ 4.53 µM)
Activity (Vero [2]): Non-Toxic
Activity (Cell membrane [3]): Active
Activity (Erythrocyte): Non-Toxic
Kinetic_solubility [4]: 2.4 µg/mL
MIC (Klebsiella pneumoniae): > 128 µg/mL
MIC (Enterobacter cloacae): > 128 µg/mL
Activity (Cell membrane [5]): Active
MIC (Enterococcus faecium [6]): < 0.06 µg/mL
MIC (Staphylococcus aureus [7]): 4 µg/mL
MIC (Staphylococcus aureus [8]): < 0.06 µg/mL
MIC [9]: < 0.06 µg/mL
Activity (Cell membrane [10]): Active
MIC (Enterococcus faecalis [11]): 2 µg/mL (≈ 4.53 µM)
MIC (Escherichia coli): > 128 µg/mL
MIC (Staphylococcus aureus [12]): < 0.06 µg/mL
MIC (Candida albicans): 256 µg/mL (≈ 580 µM)
PPB [13]: 99.7%
MIC (Staphylococcus aureus [14]): < 0.0625 µg/mL
MIC (Enterococcus faecium [15]): 2 µg/mL (≈ 4.53 µM)
Cmax [16]: 3100 ng/mL
MIC (Staphylococcus aureus [17]): < 0.06 µg/mL
Activity (Cell membrane [18]): Active
MBC (Staphylococcus aureus [19]): 2 µg/mL (≈ 4.53 µM)
MIC (Staphylococcus aureus [20]): 0.0625 µg/mL (≈ 0.142 µM)
MIC [21]: < 0.06 µg/mL
Vd [22]: 0.322 L/kg
F [23]: 51.6%
AUC [24]: 4200 ng·h/mL
Activity (Vero [25]): 20%
MIC (Staphylococcus aureus [26]): < 0.06 µg/mL
AUC [27]: 43300 ng·h/mL
CC50 [28]: > 32 µg/mL
t1/2 [29]: 1.88 h

Oc1cc(C(F)(F)F)nc2c(OC(F)(F)F)cccc12
MIC (Staphylococcus aureus [14]): 5 µg/mL (≈ 16.8 µM)
MIC (Staphylococcus aureus [30]): 8 µg/mL (≈ 26.9 µM)
